In PubChem BioAssay:
Records with an inconclusive call do not appear.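 How the source made its calls, unless noted: active means viability at or below 27.92% in each of two runs, the all-compound median minus 4 SD; inconclusive means no clear call, values can overlap the other calls; inactive means the rest.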

Columns and labels:
[1] = S. cerevisiae growth inhibition in permissive medium (OD615), pilot counter-assay for S. cerevisiae lifespan shortening project, permissive growth control (AID 705;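 active means growth inhibition above 25% in both replicates, a cutoff set 3 SD above the mean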); details: OD615, 24 h, at 10 µM, active compounds read high
Outline: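 System – S. cerevisiae with engineered DeaD lifespan system · Buffer or medium – SC raffinose/galactose permissive medium · Schedule – cells pre-grown 4 h, then 24 h compound exposure, 30 °C humidified · Technique – culture turbidity as optical density at 615 nm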

[2] = S. cerevisiae growth inhibition in restrictive medium, OD615, pilot screen, restrictive growth control, yeast lifespan reduction project (AID 706;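 active means growth inhibition above a set limit, 3 SD over mean compound inhibition, in both replicates, cut at about 43% in these data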;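 further: modified DeaD lifespan yeast strain shifted to restrictive glucose medium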); details: OD615, 48 h, at 10 µM, active compounds read high
Outline: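 Material: engineered S. cerevisiae DeaD strain / Medium: glucose-based CSMM-D restrictive medium / Compound: single dose of 10 µM compound final, 0.25% DMSO / Timing: 4 h pre-incubation, 48 h exposure at 30 °C / Technique: OD615 absorbance reading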

[3] = doxorubicin toxicity protection in MRP-1 cells – H69AR cells, CellTiter-Glo, duplicate, MRP-1 activator project, pilot screen (AID 807;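 active means viability increase at or above a cutoff of the median across tested compounds plus 3 SD, cut at about 8.5% in these data, passing the limit was not always enough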;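 further: compound pretreatment 18-22 h then 72 h combined with doxorubicin; 0% = doxorubicin alone and 100% = vehicle without doxorubicin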); details: H69AR viability with doxorubicin, CellTiter-Glo luminescence; at 10 µM; active compounds read high
[4] = viability of HCT116 without oncogenic beta-catenin – human colon tumor cells, pilot screen (AID 823;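 active means cell viability at or below a set limit in both duplicate runs, the limit being the all-compound median minus 4 SD, cut at about 23% in these data, passing the limit was not always enough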;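 further: 0% = wells killed by 20 µM Hyamine and 100% = untreated DMSO cell wells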); details: HCT116 beta-catenin knockout viability, CellTiter-Glo, 60 h; at 10 µM; active compounds read low
[5] = viability of PTEN-null HCT116 cells – cell-based, HCT116 clonal line, CellTiter-Glo, pilot screen (AID 824); details: HCT116 PTEN-deleted viability, 60 h, at 10 µM, active compounds read low;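 further: 0% = 20 µM Hyamine control and 100% = vehicle cell control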
[6] = RAM pathway blockade in budding yeast – dse1pr::URA3 reporter, 5-FOA selection, pilot screen (AID 869;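 active means inhibition over a set limit, the all-compound mean plus 3 SD, in both replicate runs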;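 further: 0% = DMSO wells with no growth and 100% = 10 µM 1-NA-PP1 with full growth; RAM network block rescues cells from 5-FOA so hits raise OD615 growth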); details: S. cerevisiae dse1pr::URA3 5-FOA growth, OD615, 2 d; at 10 µM; active compounds read high; strain carries analog-sensitive mutant Cbk1 kinase
[7] = RAM signaling pathway blockade in yeast – S. cerevisiae, Pdr1DBD-CYC8 efflux-inhibited sensitized strain, primary screen (AID 1298;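 active means RAM network inhibition above 8.4% in each of two replicates, 3 SD over the compound average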;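 further: 0% = DMSO untreated cells without growth and 100% = 10 µM 1-NA-PP1 full growth; higher means more yeast growth rescued from 5-FOA killing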); details: S. cerevisiae cbk1-as DSE1-URA3 strain, 5-FOA growth OD615, 2 d; at 50 µM; active compounds read high

CCCN(CCC)S(=O)(=O)c1ccc(C(=O)N2CCC(=O)c3ccccc32)cc1
inactive: growth inhibition [1] -0.75% | growth inhibition [2] 1.45% | viability increase [3] -5.63% | viability [4] 81.2% | viability [5] 89.7% | inhibition [6] 2.23% | RAM network inhibition [7] 0.93%

CC1=C(C(=O)OC(C)C)C(c2ccc(Br)s2)NC(=O)N1C (stereo unspecified)
inactive: growth inhibition [1] -17% | growth inhibition [2] -22.3% | viability increase [3] 0.85% | viability [4] 70.6% | viability [5] 77% | inhibition [6] 0.54% | RAM network inhibition [7] 2.29%

Cc1cccc(NC(=O)C2CCCN2S(=O)(=O)c2cccc3cccnc23)c1 (stereo unspecified)
inactive: growth inhibition [1] -13% | growth inhibition [2] -6.59% | viability increase [3] -3.17% | viability [4] 85.3% | viability [5] 84% | inhibition [6] 0.065% | RAM network inhibition [7] 1.73%

CC(=O)C1C(c2ccccc2Cl)NC(=O)NC1(O)C(F)(F)F (stereo unspecified)
inactive: growth inhibition [1] -3.3% | growth inhibition [2] -12.1% | viability increase [3] -0.31% | viability [4] 112% | viability [5] 102% | inhibition [6] 1.93% | RAM network inhibition [7] -0.82%

O=S(=O)(NCCOCCNS(=O)(=O)c1ccccc1)c1ccccc1
inactive: growth inhibition [1] -6.38% | growth inhibition [2] -1.27% | viability increase [3] 0.8% | viability [4] 91.2% | viability [5] 96.1% | inhibition [6] 0.05% | RAM network inhibition [7] 1.94%

O=C(c1ccccc1S(=O)(=O)NCc1ccccc1)N1CCCC1
inactive: growth inhibition [1] -12% | growth inhibition [2] -20.3% | viability increase [3] -0.09% | viability [4] 110% | viability [5] 98% | inhibition [6] 1.66% | RAM network inhibition [7] 3.93%

Cc1cccc(OCCCCCNCCO)c1
inactive: growth inhibition [1] -16% | growth inhibition [2] -8.45% | viability increase [3] -0.72% | viability [4] 98.6% | viability [5] 94.6% | inhibition [6] 1.7% | RAM network inhibition [7] 0.57%

O=S(=O)(NCCc1csc(-c2cccnc2)n1)c1cccs1
inactive: growth inhibition [1] 1.37% | growth inhibition [2] -2.33% | viability increase [3] -1.11% | viability [4] 104% | viability [5] 96.8% | inhibition [6] 1.42% | RAM network inhibition [7] 0.73%

O=C(Nc1ccccc1O)c1ccccc1O
inactive: growth inhibition [1] -9.29% | growth inhibition [2] 2.25% | viability increase [3] -3.07% | viability [4] 75.1% | viability [5] 63.3% | inhibition [6] -0.42% | RAM network inhibition [7] -1.84%

CCCSc1n[nH]c(NC(C)=O)n1
inactive: growth inhibition [1] -9.97% | growth inhibition [2] 7.95% | viability increase [3] -0.65% | viability [4] 98.6% | viability [5] 101% | inhibition [6] 2.27% | RAM network inhibition [7] 2.41%

Cc1cc(Nc2ccc(Br)cc2F)n2ncnc2n1
inactive: growth inhibition [1] -2.09% | growth inhibition [2] 11.9% | viability increase [3] -3.52% | viability [4] 90.6% | viability [5] 87.2% | inhibition [6] 0.76% | RAM network inhibition [7] -0.94%

COc1ccc(NC(=O)C2CCCN2S(=O)(=O)c2ccc3c(c2)CCC(=O)N3)cc1Cl (stereo unspecified)
inactive: growth inhibition [1] -1.44% | growth inhibition [2] -23.7% | viability increase [3] -2.9% | viability [4] 90.8% | viability [5] 87.7% | inhibition [6] 1.18% | RAM network inhibition [7] 1.9%

Cc1cc(NC(=O)CSc2nnc(C)c(=O)[nH]2)no1
inactive: growth inhibition [1] -0.975% | growth inhibition [2] 1.15% | viability increase [3] 0.9% | viability [4] 112% | viability [5] 101% | inhibition [6] 2.48% | RAM network inhibition [7] 1.75%

Cc1cccc(-n2c(Cc3cc(=O)[nH]c(=O)[nH]3)nnc2SC(C)C)c1
inactive: growth inhibition [1] -8.09% | growth inhibition [2] -1.15% | viability increase [3] -1.84% | viability [4] 101% | viability [5] 97.7% | inhibition [6] 1.72% | RAM network inhibition [7] 3.87%

CC(C)Sc1nc(SCC(=O)NCc2ccco2)c2c3c(sc2n1)COC(C)(C)C3
inactive: growth inhibition [1] -10.2% | growth inhibition [2] -10.9% | viability increase [3] -3.75% | viability [4] 83.2% | viability [5] 86.2% | inhibition [6] 0.615% | RAM network inhibition [7] 11.6%

COc1ccc(C2c3c(oc4ccccc4c3=O)C(=O)N2c2ccccn2)cc1 (stereo unspecified)
inactive: growth inhibition [1] -12.9% | growth inhibition [2] -7.65% | viability increase [3] -0.92% | viability [4] 90.9% | viability [5] 91% | inhibition [6] 3.71% | RAM network inhibition [7] 4.85%

O=C1CCCc2sc3c(c2N1)CCCCC3
inactive: growth inhibition [1] -3.24% | growth inhibition [2] 2.17% | viability increase [3] -0.35% | viability [4] 98.3% | viability [5] 91.6% | inhibition [6] 1.12% | RAM network inhibition [7] 3.61%

CCCCC1CCC(c2nc(-c3cccnc3)no2)CC1 (stereo unspecified)
inactive: growth inhibition [1] -7.54% | growth inhibition [2] 9.22% | viability increase [3] -0.18% | viability [4] 93.5% | viability [5] 88% | inhibition [6] -1.52% | RAM network inhibition [7] -1.92%
